High-throughput results as filed in PubChem.
Sampled rows, rich in hits. Any-hit rate of the full collection: about 2%.
Autophagy mod – autophagy modulators in MEF cells, primary screen, imaging, high-content, MEF GFP-LC3 | calls only at 10 µM (by protocol) | AID 463193, 2010 | hit rate 0.98% among 190,000 | MEF GFP-LC3 puncta imaging; test concentration mostly 10 µM;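 active = percentage of spot-positive cells more than 3 SD above its plate mean, without a fluorescence outlier flag or 80% toxicity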
INS promoter inh – inhibitors of insulin promoter-driven GFP, primary screen, imaging, TRM-6 cells (human fetal islet line), eGFP reporter, cell count. AID 1273, 2008. reporter expression induced with tamoxifen. hit rate 0.9% among 130,000. inhibition, % at 2 µM;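 active = inhibition above the mean plus 3 SD, with well images judged a real hit on visual review, cut at about 60% in these data, passing the limit was not always enough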
Dynein transport – inhibitors of GR-EGFP nuclear translocation, primary screen, dynein cargo transport inhibitor project, imaging, high-content, 3617.4 mouse cells. test concentration mostly 20 µM; stimulated with dexamethasone, 1 µM; active compounds read low. z-score, hits read low. hit rate 0.47% among 220,000. AID 1381, 2008;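 active = plate z-score of nuclear minus cytoplasmic receptor signal below a set negative limit, without overly bright fluorescence or cell loss, cut at about -3.5 in these data, passing the limit was not always enough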;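 note: z-score of nuclear minus cytoplasmic ring GR-EGFP intensity difference per well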
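Also added – dexamethasone, 1.0 µM final · Buffer or medium – tet-free, stripped-serum medium · Schedule – induction 48 h, compound 1 h, agonist 30 min · Detection – formaldehyde fixation, Hoechst nuclear stain, 10x automated fluorescence imaging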
Insulin prom up – insulin promoter activators in MIN6 cells, imaging, high-content screening, mouse beta cells | MIN6 insulin promoter-GFP reporter; active compounds read high | z-score at 5 µM | hit rate 0.3% among 190,000 | AID 1625, 2009;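 active = z-score above 3 at 5 µM with at least 500 cells counted in the well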
Numbers stand for hits; - = inactive; . = no result shown; + = active, no number.

SMILES | Autophagy mod | INS promoter inh | Dynein transport | Insulin prom up
O=C(O)CCC(=O)Nc1ccc(N2CCCCCC2)cc1 | - | - | - | -
COc1ccc(Cn2cc3c(-c4ccc(F)cc4)nnc-3c3cc(OC)c(OC)cc32)cc1 | - | . | - | -
CCn1c(NC(=O)c2ccco2)c(-c2ccccc2Cl)c(=O)c2ccccc21 | - | 90.0 | - | -
COc1ccc(N(C(=O)Cc2cccs2)C2C=CS(=O)(=O)C2)cc1 (stereo not drawn) | - | . | - | 3.1
CC1CC(C)CN(CC(=O)N2CCOCC2)C1 (stereo not drawn) | - | . | - | -
Cc1cccc(-n2nc(C(=O)c3ccco3)cc(-c3nc4ccccc4[nH]3)c2=N)c1 | - | - | - | -
C/C(=N\Nc1ccc2nncn2n1)c1cccs1 | . | . | - | -
COc1cc2[nH]c(=S)nc(NCCC(C)C)c2cc1OC | - | 83 | - | -
Cc1cccc(NC(=S)N=Nc2c(O)n(CN3CCOCC3)c3ccccc23)c1C | - | 78 | - | -
CCCOc1ccc(N2CC(C(=O)NCCc3ccc(OC)c(OC)c3)CC2=O)cc1 (stereo not drawn) | - | . | - | -
CCNc1nc(SCC(=O)OC)nc(N(C)C)n1 | - | - | - | -
COc1ccc(CC(=O)NNC(=O)CSc2nnc(Cc3ccc(OC)cc3)n2-c2ccccc2)cc1 | - | 71 | - | .
CN(C)C(=O)Nc1ccccc1 | . | . | - | -
O=C(N/N=C/c1c(Nc2cccc(C(F)(F)F)c2)nc2ccccn2c1=O)c1ccccc1 | + | - | - | .
O=S(=O)(NC(=NCc1ccccc1)c1ccc(F)cc1)c1ccc(Cl)cc1 | - | . | - | -
CC1CN(C)C(C)c2c1oc1ccc([N+](=O)[O-])cc21 (stereo not drawn) | + | - | - | -
CCN1CCN(C(=O)CN(c2cc(OC)ccc2OC)S(C)(=O)=O)CC1 | - | - | - | -
CC(=O)c1ccccc1NS(C)(=O)=O | - | . | - | -
N#Cc1c(NC(=S)NC(=O)c2ccccc2)sc2c1CCN(CCc1ccccc1)C2 | + | - | - | .
COc1ccc(C(=O)Cn2c(NCCO)nc3ccccc32)cc1OC | - | 86.7 | - | .
C=CCOc1ccc2nc(NC(=O)OC)[nH]c2c1 | + | . | - | -
COC(=O)c1[nH]c2ccccc2c1NC(=O)CN1CCN(C(=O)c2ccco2)CC1 | - | 91 | - | -
Cc1cccc2cc(C#N)c(SCCN3CCCCC3)nc12 | + | - | - | .
Cc1c(NC(=O)CN2CCCC(C)C2)ccc2nsnc12 (stereo not drawn) | - | - | - | .
O=C(NCc1cccs1)C12CC3CC(CC(C3)C1)C2 | - | 82 | - | -
SMILES | Autophagy mod | INS promoter inh | Dynein transport | Insulin prom up
CCOC(=O)N1CCN(CCC(=O)c2ccc(Cl)cc2)CC1 | - | - | -5.39 | -
COc1ccc(C(=O)NC(=S)Nc2ccc(Cc3ccncc3)cc2)cc1 | - | - | - | -
COc1ccc(C(=O)c2ccc(N(C)C)cc2)c2ccccc12 | + | - | - | .
CCN1CCN(c2ncc(C(=O)Nc3cc(Cl)ccc3OC)c3ccccc23)CC1 | + | - | - | -
NC(=O)CN1C(=O)C(O)(CC(=O)/C=C\c2ccc3c(c2)OCO3)c2ccccc21 (stereo not drawn) | - | - | - | -
Cc1ccc(S(=O)(=O)NCC(=O)OCC(=O)Nc2cccc(S(=O)(=O)NC3=NCCCCC3)c2)cc1 | - | 78 | - | -
COc1ccc2[nH]c(CN3CCC(CO)(CCOc4ccccc4)CC3)c(C)c2c1 | + | . | - | .
N#CCc1c(C#N)c(N)nc(N2CCCC(CO)C2)c1C#N (stereo not drawn) | + | . | - | -
Cc1ccccc1-n1nc(C(=O)c2cccs2)cc(-c2nc3ccccc3[nH]2)c1=N | + | - | - | -
CC(C)Cn1c(=S)[nH]c2cc(Cl)ccc21 | - | . | - | -
Cc1nn(-c2ccccc2)c(Cl)c1/C=N/Nc1nc2ccccc2n1C | - | 78 | - | -
COC(=O)c1ccc(-c2nc3ccccc3[nH]2)cc1 | - | 64 | - | -
N=C1C(c2ccccc2)=C(O)CN1c1cccc(S(=O)(=O)NCc2ccco2)c1 | . | . | - | -
COCCCNC1=C(Cl)C(=O)c2ccccc2C1=O | . | . | - | -
COC(=O)c1cc(=O)n(Cc2cccs2)c(=NCc2cccs2)s1 | - | - | - | -
Oc1ccc(Nc2nc(-c3ccc4ccccc4c3)cs2)cc1 | + | - | - | .
Cc1cc(N=Nc2ccccc2)c(NCC(O)C(O)C(O)CO)cc1C (stereo not drawn) | - | 82.3 | - | -
COc1ccc(Nc2nnc(Cc3ccccc3)c(=O)[nH]2)c(OC)c1 | - | 86 | - | -
CCCCOC(=O)Cn1c2ccc(OC)cc2c2nc3ccccc3nc21 | + | - | - | -
Cc1c(C(=O)Nc2ccc(Cl)cc2)c2ccccn2c1C(=O)c1ccccc1 | - | . | - | -
COc1ccc(OC)c(N(CC(=O)N2CCN(c3cc(Cl)ccc3C)CC2)S(C)(=O)=O)c1 | + | - | - | -
CCOC(=O)N1CCN(CCC(=O)c2ccc(OC)cc2)CC1 | - | - | - | -
O=C(Oc1c(Cl)cc(Cl)c2cccnc12)c1cccs1 | - | - | - | .
CN1Cc2cc(C(=O)c3ccccc3O)cnc2NC1=O | - | - | - | -
COc1ccc2sc(NC(C)=O)nc2c1 | - | 79 | - | -
SMILES | Autophagy mod | INS promoter inh | Dynein transport | Insulin prom up
CN1CCN(C(=S)NC(=O)c2ccc(C(C)(C)C)cc2)CC1 | - | 66.7 | - | -
Cc1cccc(OCCn2c(NC(=O)c3ccco3)nc3ccccc32)c1 | + | - | - | -
N#Cc1c(NC(=S)NC(=O)c2ccccc2)sc2c1CCCC2 | - | - | - | -
O=C1CN(C(=O)CNCc2ccccc2)c2ccccc2N1 | . | . | - | -
COC(=O)c1ccc(NC(=O)CCN2CCN(c3ccccc3)CC2)cc1 | + | . | - | -
Cc1ccc(CNc2ncc(-c3ccccc3)n2C)o1 | - | . | - | -
COC(=O)c1ccc(NC(=O)Cn2c(-c3nonc3N)nc3ccccc32)cc1 | - | - | - | -
CC(=O)NCc1ccc(C(=O)O)cc1 | . | . | - | -
CCN1C(=O)/C(=C/N2CCc3ccccc32)SC1=S | + | - | - | -
CC/C(=N/Nc1cccc(C)c1)c1cnnc(SC)n1 | + | - | - | -
CCOc1cccc(C(=O)Nc2ccc(N(CC)CC)cc2)c1 | - | . | - | -
N#C/C(=C\c1ccncc1)c1nc2ccccc2[nH]1 | - | . | - | -
c1ccc(Sc2ncccn2)nc1 | . | . | - | -
Cc1ccc(-n2nnnc2-c2cccc(C)c2)cc1 | - | . | - | -
